Results on 1 compound are retold here after BindingDB's records for doi:10.1021/acs.jmedchem.8b01327 (2019).

The assay concerns the target Mu-type opioid receptor (Rattus norvegicus, UniProt P33535). Nature of the assay: Displacement of [3H]DAMGO from mu opioid receptor in rat brain membranes incubated for 45 mins by liquid scintillation counting method. In a few lines:
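Rat brain membranes (cerebella removed; 0.3–0.5 mg protein) in 50 mM Tris-HCl, pH 7.4, were incubated 45 min at 35 °C with 1 nM [3H]DAMGO (MOR) or 0.5 nM [3H][Ile5,6]deltorphin II (DOR) plus varied test concentrations. Nonspecific binding was set with 10 μM naloxone. Samples were GF/C filtered, washed and scintillation counted. Ki was obtained by Cheng–Prusoff; duplicates, 3–4 experiments.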

Sequence of Mu-type opioid receptor (P33535 whole entry): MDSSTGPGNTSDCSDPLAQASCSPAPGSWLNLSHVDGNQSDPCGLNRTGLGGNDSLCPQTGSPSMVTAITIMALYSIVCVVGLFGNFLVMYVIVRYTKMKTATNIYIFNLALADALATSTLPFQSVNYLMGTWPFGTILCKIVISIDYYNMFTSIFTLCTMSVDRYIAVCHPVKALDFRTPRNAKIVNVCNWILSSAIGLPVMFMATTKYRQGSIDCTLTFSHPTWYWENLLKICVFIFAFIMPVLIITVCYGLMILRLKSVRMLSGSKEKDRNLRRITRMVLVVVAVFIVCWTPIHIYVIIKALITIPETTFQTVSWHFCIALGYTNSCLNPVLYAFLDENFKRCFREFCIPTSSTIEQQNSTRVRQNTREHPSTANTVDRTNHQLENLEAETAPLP

As to `CO[C@@]12CC[C@@H](N[C@@H](CC(N)=O)C(=O)O)[C@@H]3Oc4c(O)ccc5c4[C@@]31CCN(C)[C@@H]2C5`, affinity was put at a Ki of 1.3 nM.

As a reminder, the Ki is the equilibrium dissociation constant of an inhibitor or competing ligand from its target. A lower Ki goes with a stronger hold on the target.
